Experiment [1] has as its system Scedosporium boydii. Nature of the experiment: Antifungal activity against Scedosporium boydii FMR 6694 infected in immunosuppressed OF1 mouse assessed as reduction in kidney fungal burden at 10 mg/kg, po BID administered 24 hrs postinfection for 10 days measured after 20 days. Format: functional, organism-based. Set-up: dose 10 mg/kg.
Experiment [2] has as its system Scedosporium apiospermum. As to the kind of experiment: Antifungal activity against Scedosporium apiospermum CBS 117407 infected in immunosuppressed OF1 mouse assessed as reduction in brain fungal burden at 20 mg/kg, po BID administered 24 hrs postinfection for 10 days measured after 20 days. Format: functional, organism-based. Set-up: dose 20 mg/kg.
Experiment [3] has as its system Scedosporium boydii. Nature of the experiment: Antifungal activity against Scedosporium boydii FMR 6694 infected in immunosuppressed OF1 mouse assessed as reduction in brain fungal burden at 40 mg/kg, po BID administered 24 hrs postinfection for 10 days measured after 20 days. Set-up: dose 40 mg/kg. Format: functional, organism-based.
For experiment [4], the system named is Scedosporium apiospermum. Nature of the experiment: Antifungal activity against Scedosporium apiospermum IHEM 14464 infected in immunosuppressed OF1 mouse assessed as prolonged survival of mouse at 10 mg/kg, po BID administered 24 hrs postinfection for 10 days measured after 20 days. Format: functional, organism-based. Set-up: dose 10 mg/kg. In short, it runs like this:
(§1)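 Male OF1 mice, groups of 10, immunosuppressed 1 day before infection with cyclophosphamide 200 mg/kg i.p. plus 5-fluorouracil 150 mg/kg i.v. Infected i.v. via tail vein with 1 × 10^4 CFU in 0.2 ml saline. Oral treatment began 24 h post-challenge for 10 days. Mice checked daily for 20 days. Survival by Kaplan-Meier, compared by log rank test.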

Experiment [5] has as its system Scedosporium aurantiacum. Nature of the experiment: Antifungal activity against Scedosporium aurantiacum IHEM 15458 infected in immunosuppressed OF1 mouse assessed as reduction in kidney fungal burden at 20 mg/kg, po BID administered 24 hrs postinfection for 10 days measured after 20 days. Set-up: dose 20 mg/kg. Format: functional, organism-based.
In experiment [6] the test system is Scedosporium boydii. As to the kind of experiment: Antifungal activity against Scedosporium boydii FMR 8627 infected in immunosuppressed OF1 mouse assessed as reduction in kidney fungal burden at 10 mg/kg, po BID administered 24 hrs postinfection for 10 days measured after 20 days. Set-up: dose 10 mg/kg. Format: functional, organism-based.
Experiment [7] relates to Scedosporium aurantiacum. As to the kind of experiment: Antifungal activity against Scedosporium aurantiacum IHEM 15458 infected in immunosuppressed OF1 mouse assessed as reduction in brain fungal burden at 20 mg/kg, po BID administered 24 hrs postinfection for 10 days measured after 20 days. Format: functional, organism-based. Set-up: dose 20 mg/kg.
Experiment [8] concerns Scedosporium apiospermum. Nature of the experiment: Antifungal activity against Scedosporium apiospermum CBS 117407 infected in immunosuppressed OF1 mouse assessed as reduction in kidney fungal burden at 20 mg/kg, po BID administered 24 hrs postinfection for 10 days measured after 20 days. Format: functional, organism-based. Set-up: dose 20 mg/kg.
Experiment [9] has as its system Scedosporium apiospermum. Nature of the experiment: Antifungal activity against Scedosporium apiospermum CBS 117407 infected in immunosuppressed OF1 mouse assessed as prolonged survival of mouse at 10 mg/kg, po BID administered 24 hrs postinfection for 10 days measured after 20 days. Format: functional, organism-based. Set-up: dose 10 mg/kg. A digest of the protocol: as §1

Experiment [10] relates to Scedosporium boydii. Nature of the experiment: Antifungal activity against Scedosporium boydii FMR 6694 infected in immunosuppressed OF1 mouse assessed as reduction in kidney fungal burden at 20 mg/kg, po BID administered 24 hrs postinfection for 10 days measured after 20 days. Format: functional, organism-based. Set-up: dose 20 mg/kg.
Experiment [11] relates to Scedosporium aurantiacum. Nature of the experiment: Antifungal activity against Scedosporium aurantiacum CBS 116910 infected in immunosuppressed OF1 mouse assessed as reduction in brain fungal burden at 40 mg/kg, po BID administered 24 hrs postinfection for 10 days measured after 20 days. Format: functional, organism-based. Set-up: dose 40 mg/kg.
The subject of experiment [12] is Scedosporium boydii. As to the kind of experiment: Antifungal activity against Scedosporium boydii FMR 8627 infected in immunosuppressed OF1 mouse assessed as reduction in brain fungal burden at 20 mg/kg, po BID administered 24 hrs postinfection for 10 days measured after 20 days. Format: functional, organism-based. Set-up: dose 20 mg/kg.
Experiment [13] relates to Scedosporium apiospermum. As to the kind of experiment: Antifungal activity against Scedosporium apiospermum IHEM 14464 infected in immunosuppressed OF1 mouse assessed as reduction in brain fungal burden at 40 mg/kg, po BID administered 24 hrs postinfection for 10 days measured after 20 days. Format: functional, organism-based. Set-up: dose 40 mg/kg.
Experiment [14] concerns Scedosporium apiospermum. As to the kind of experiment: Antifungal activity against Scedosporium apiospermum IHEM 14464 by broth dilution method. Format: functional.

As a reminder, the MIC is the least concentration at which growth counts as inhibited.

SMILES strings stand for the structures. Values after ≈ are worked out from the molar mass of the structure shown. Active and inactive are the calls of the source. The calls are words filed in the database; no cut-off is given here.

`CC[C@@H]([C@H](C)O)n1ncn(-c2ccc(N3CCN(c4ccc(OC[C@@H]5CO[C@@](Cn6cncn6)(c6ccc(F)cc6F)C5)cc4)CC3)cc2)c1=O` [POSACONAZOLE]: the result in the experiment with Scedosporium boydii [1], in the experiment with Scedosporium boydii [3] and in the experiment on Scedosporium boydii [10] was inactive. In addition, the outcome in the experiment with Scedosporium apiospermum [2], with Scedosporium apiospermum [4], with Scedosporium aurantiacum [5], with Scedosporium boydii [6], with Scedosporium aurantiacum [7] and in the experiment on Scedosporium apiospermum [8] was Active. In addition, the result in the experiment with Scedosporium apiospermum [9], in the experiment with Scedosporium aurantiacum [11], in the experiment with Scedosporium boydii [12] and with Scedosporium apiospermum [13] was Active. In the experiment on Scedosporium apiospermum [14], this compound returned an MIC of 0.5 µg/mL (≈ 0.713 µM).

For the origin of these results see ChEMBL document CHEMBL1649314, “Experimental murine scedosporiosis: histopathology and azole treatment” (2010).
